# Screens from PubChem.
# LEDGF integ inh: blocks HIV-1 LEDGF/p75-dependent DNA integration; actives 0.64% (n = 370,000); inhibition, % at 3.7 µM; TR-FRET IN-LEDGF/p75 DNA integration, Eu/Cy5;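 active = inhibition above the screen-wide mean plus 3 SD, cut at about 13% in these data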;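 also: signal is the Cy5 over europium emission ratio at 671 and 618 nm; 0% = plate median of compound wells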
# TCR-CD3 inh: inhibitors of human TCR-CD3 interaction | TAMRA-labeled TCR probe fluorescence, biochemical | actives 0.37% (n = 360,000) | inhibition, % at 9.4 µM; in the data active = inhibition above about 19%;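 also: recombinant mutant TCR 2C K166C tagged with TAMRA read by polarization; 0% = receptor in buffer alone and 100% = receptor with positive control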
# SIAE primary: blocks human sialic acid acetylesterase; Q9HAT2; AID 1053197; SIAE FP-Rh probe binding, fluorescence polarization; actives 0.69% (n = 370,000); inhibition, % at 9.66 µM;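 active = inhibition above a cutoff: mean of compounds within the control limits plus 3 SD of those, cut at about 17% in these data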;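 also: 0% = plate median of compound wells and 100% = probe without SIAE protein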
# HTRA1 inh: blocks human HTRA1 serine peptidase; Q92743; recombinant HTRA1, FP-rhodamine activity-based probe, fluorescence polarization; inhibition, % at 5.96 µM; actives 0.5% (n = 340,000); in the data active = inhibition above about 36%;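 also: 0% = enzyme with DMSO and 100% = wells lacking enzyme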
# Target sequence (Q92743 whole entry, looked up): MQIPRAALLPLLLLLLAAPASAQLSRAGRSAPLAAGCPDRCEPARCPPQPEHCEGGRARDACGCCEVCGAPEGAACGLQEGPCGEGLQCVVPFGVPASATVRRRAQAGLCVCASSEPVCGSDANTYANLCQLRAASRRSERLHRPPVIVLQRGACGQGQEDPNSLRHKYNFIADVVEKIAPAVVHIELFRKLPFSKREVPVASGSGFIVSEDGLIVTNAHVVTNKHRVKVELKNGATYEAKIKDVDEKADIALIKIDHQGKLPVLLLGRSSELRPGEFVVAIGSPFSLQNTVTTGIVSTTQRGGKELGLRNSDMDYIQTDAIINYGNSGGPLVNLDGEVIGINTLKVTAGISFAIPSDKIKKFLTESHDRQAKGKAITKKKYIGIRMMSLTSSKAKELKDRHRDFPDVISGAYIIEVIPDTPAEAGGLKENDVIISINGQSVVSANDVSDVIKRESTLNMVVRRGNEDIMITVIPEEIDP
# TDP2 inh: TDP2 (human) inhibition, absorbance primary screen | inhibition, % at 12.8 µM | recombinant TDP2, T5PNP hydrolysis, p-nitrophenol absorbance 415 nm | O95551 | AID 720702 | actives 0.34% (n = 370,000);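 active = inhibition above the mean of all tested compounds plus 3 SD, set per campaign, cut at about 25% in these data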;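 also: 0% = DMSO with enzyme and 100% = buffer with substrate but no TDP2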
#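 System – recombinant human TDP2 · Quantity – TDP2 enzyme at 120 nM final · Doses – single concentration, 12.8 µM nominal, with 1% DMSO · Incubation – 2 h at 37 °C · Measured by – epi absorbance of p-nitrophenol freed from T5PNP by hydrolysis · Read-out – % inhibition relative to enzyme-containing and enzyme-free wells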
# ABHD4 inh: ABHD4 (mouse) inhibition, primary FP screen; purified mABHD4, FP-Rh probe fluorescence polarization; inhibition, % at 8.92 µM; Q8VD66; AID 720543; actives 0.54% (n = 370,000);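 active = inhibition exceeding the mean over every tested compound plus 3 SD, cut at about 30% in these data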;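 also: 0% = plate median of compound wells and 100% = S159A mutant with DMSO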
#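 System: mouse ABHD4 enzyme, wild type / Medium: HEPES pH 7.0, NaCl, Pluronic buffer / Reagent: FP-Rh activity-based fluorescent probe / Control set: S159A mutant high control, sample median low control / Detection: fluorescence polarization with parallel and perpendicular emission, 525/598 nm / Schedule: 45 min + 60 min at 25 °C / Compound dosing: 8.92 µM, single dose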
# * = called active by the depositor; . = no result shown. Rows were chosen to be rich in hits. Some 2.2% of all compounds tested hit in one or more screens of this group.
SMILES,LEDGF integ inh,TCR-CD3 inh,SIAE primary,HTRA1 inh,TDP2 inh,ABHD4 inh
Oc1ccc(/C=C/c2ccccc2F)c2cccnc12,-1,.,6,.,-5,22
COc1ccc(C2C(C(=O)N3CCN(c4ccccc4C)CC3)CC(=O)N2c2ccc(OC)cc2)cc1 (configuration not stated),2,.,-1,.,1,4
COc1cccc(Nc2ccc(N3CCCCC3)cc2)c1OC,2,-10,8,17,0,21
O=C(O)c1ccc2c(c1)C(=O)/C(=C/c1ccccc1)C2=O,10,5,-7,7,9,31*
CCOc1cc(CNc2ccc(O)cc2)ccc1OCc1ccc(Cl)cc1Cl,.,.,.,62*,.,.
Cc1ccccc1C(=O)N(C)[C@H]1C[C@H]2c3[nH]c4c(-c5ccccc5)cccc4c3CCN2C[C@H]1[C@H](C)O,-2,.,-1,.,2,5
CC[n+]1ccc(C)c2cc(S(=O)C(F)(F)F)ccc21 (configuration not stated),.,.,.,42*,.,.
Cc1ccc(NC(=O)CNC(=O)c2ccc(C)o2)cc1,-1,-7,-2,3,8,3
CCCCOC(=O)c1ccc(NC(=O)Nc2ccc(OC)c(OC)c2)cc1,-2,9,20*,-2,-11,13
COc1ccc(NC(=O)Nc2ccc3c(c2)C(=O)N([C@H](C)CO)C[C@H](C)[C@@H](CN(C)Cc2ccc(Cl)c(Cl)c2)OCCCC[C@@H](C)O3)cc1,-2,-9,21*,-22,-10,12
Cc1ccc(C(=O)NCC(=O)O)o1,52*,-5,3,8,-5,0
COc1cc(/C=N/NC(=O)CC2C(=O)NN=C2C)ccc1O (configuration not stated),74*,-3,0,5,-1,-4
C=CC(C)(C)c1c(O)c(CC=C(C)C)c(O)c2c(=O)c3ccc(O)c(O)c3oc12,.,.,.,37*,.,.
COc1ccc(S(=O)(=O)N(C)C[C@H]2Oc3ccc(NC(=O)CCC(F)(F)F)cc3C(=O)N([C@H](C)CO)C[C@@H]2C)cc1,-1,8,2,-2,5,11
CCn1c(C)cc(/C=C2/NC(=O)N(Cc3ccccc3F)C2=O)c1C,-1,1,7,-3,6,10
COC(=O)[C@]12C[C@H](CC(=O)NCc3cccs3)C(=O)N(Cc3ccccc3)C1=C[C@H](C1CCCC1)O[C@@H]2C,-2,-6,1,.,6,4
Nc1[nH]ncc1N=Nc1ccc(Cl)cc1,1,-1,10,0,5,1
CC[n+]1c(/C=C/C=C/N(C(C)=O)c2ccccc2)sc2ccccc21,17*,-43,-211,-58,5,-66
COc1ccc(OC)c(NC(=O)c2cc3c(Cl)nc4ccccc4c3s2)c1,1,10,3,0,7,4
COc1cccc(Nc2nc(-c3ccc(O)cc3)cs2)c1,-2,-1,9,17,0,18
COC(=O)[C@]12C[C@H](CC(=O)NCc3cccc4ccccc34)C(=O)N(CCc3ccc(OC)c(OC)c3)C1=C[C@H](COCc1ccccc1)O[C@@H]2C,5,.,-3,.,-6,-7
CN1CCC(=C2c3ccccc3C(O)c3ccccc32)CC1 (configuration not stated),8,-3,3,1,-5,8
O=C(Nc1cccc(F)c1)O[C@@H]1CC[C@@]23CCCN2C(=O)CCC[C@H]3C1,0,.,0,.,-6,0
CCOC(=O)C1CCN(S(=O)(=O)c2ccc3c(c2)CC(=O)N3C)CC1,-2,-4,5,-1,25*,5
CC(=O)NC1C(=O)N(CCN2CCOCC2)c2ccc(Cl)cc21 (configuration not stated),16*,4,1,-1,6,9
SMILES,LEDGF integ inh,TCR-CD3 inh,SIAE primary,HTRA1 inh,TDP2 inh,ABHD4 inh
CCN(CC)c1ccc(NS(=O)(=O)c2ccc(-c3ccc(=O)[nH]n3)o2)c(C)c1,15*,1,9,14,4,20
CCCCN(C)c1nc(C)nc2c1nnn2Cc1ccccc1,5,.,1,.,1,-4
COC(=O)c1cc(C(C)c2c[nH]c3ccccc23)n2ccccc12 (configuration not stated),-1,.,8,.,7,-2
CC1NC(=O)NC1CCCCCC(=O)NCCc1ccccc1 (configuration not stated),78*,6,1,6,7,6
Cc1ccc(NC(=O)Nc2ccccc2)cc1[N+](=O)[O-],-4,2,0,2,-5,-3
Cc1cccc(CCNC(=O)c2cccc(NC3=NC4CS(=O)(=O)CC4S3)c2)c1 (configuration not stated),-3,-6,5,-5,-14,8
O=c1c(OC2OC(CO)C(O)C(O)C2O)c(-c2ccc(O)c(O)c2)oc2cc(O)cc(O)c12 (configuration not stated),70*,16,0,27,-5,15
CCOC(=O)N1CCN(c2cc(NCCC(=O)O)c3c4c(onc24)-c2ccccc2C3=O)CC1,.,.,.,40*,.,.
N#C/C(=C(/O)CCl)c1nc2c(s1)CCc1ccccc1-2,2,2,2,13,10,32*
COc1ccccc1NC(=O)NNC(=O)c1ccc2ccccc2c1,-4,-4,4,-4,0,6
CCCCC(=O)OCC(=O)C1(O)Cc2c(O)c3c(c(O)c2C(OC2CC(NC(=O)C(F)(F)F)C(O)C(C)O2)C1)C(=O)c1c(OC)cccc1C3=O (configuration not stated),4,-7,12,27,-9,-2
O=C(CCCc1c[nH]c2ccccc12)N1CCN(c2ccc(N3CCOCC3)nn2)CC1,-1,6,19*,9,4,5
CN(C1=C(NC(=O)c2ccccc2)C(=O)c2ccccc2C1=O)C1CCS(=O)(=O)C1 (configuration not stated),11,0,0,11,33*,10
CCCCNC(=O)c1sc(=S)n2c1[nH]c(=O)c1ccc(C(=O)NCCc3ccc(OC)c(OC)c3)cc12,.,.,.,3,.,.
CCN1CCN(Cc2ccc(NC(=O)c3ccc(C)c(NC(=O)c4nccn4C)c3)cc2C(F)(F)F)CC1,4,-4,0,-1,-2,-14
O=C(NC1CCSc2ccccc21)c1cc([N+](=O)[O-])ccc1N1CCOCC1 (configuration not stated),14*,0,7,-2,18,12
O=C(OCc1ccccc1)[C@H](Cc1ccccc1)NC(=O)[C@@H]1CC=C[C@@H]2CCN(C3CCCCC3)C(=O)[C@@H]21,-1,.,-9,.,-3,10
Cc1ccnc(NC(c2ccccc2)c2ccc3cccnc3c2O)c1 (configuration not stated),-3,-5,3,15,5,12
O=C(N[C@H](Cc1ccccc1)C(=O)NCc1ccco1)[C@H]1O[C@@H](n2ccc(=O)[nH]c2=O)[C@H](O)[C@@H]1O,0,12,-1,.,-9,6
CC(NCc1ccco1)C(=O)N1CCCN(C)CC1 (configuration not stated),5,.,-5,.,3,4
